Marks after values point to notes of the source that are not given here. Ends that are not written are not given here.
How the values were obtained:
E. coli ATCC 25922 = test: Antibacterial activity, microdilution assay; type: cell-based; details: microdilution (CLSI), 96-well, 24 h at 37 °C, absorbance 620 nm, n = 2
Outline: (§1)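 MIC by CLSI broth microdilution. Peptide solutions at 200, 100, 50, 25, 12.5 and 6.2 μg mL−1 were mixed 9:1 with bacterial inoculum (5 × 10^6 CFU mL−1). Plates were incubated 24 h at 37 °C and read at A620. […] Duplicate runs (n = 2).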

S. aureus ATCC 25923 = test: Antibacterial activity, microdilution assay; type: cell-based; details: microdilution (CLSI), 96-well, 24 h at 37 °C, absorbance 620 nm, n = 2
Outline: as §1

[1] = system: breast cancer cell line MDA-MB-468; test: MTT cytotoxicity assay; type: cell-based, human; details: 37 °C, 5% FBS, mean ± SD (n = 3); for Cellular Viability (%), MDA-MB-468 cells, 2 h: peptide 200 μg mL−1, 2 h; for Cellular Viability (%), MDA-MB-468 cells, 24 h: peptide 200 μg mL−1, 24 h; for Cellular Viability (%), MDA-MB-468 cells, 48 h: peptide 200 μg mL−1, 48 h
Outline: (§2)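 Cells (1 × 10^4 per well) adhered for 14 h at 37 °C in humidified 5% CO2. Medium was then replaced with equal volumes of supplemented RPMI (10%) and peptide solution (200–6.25 μg mL−1), giving 5% final FBS. After 2, 24 or 48 h, MTT (5 mg mL−1 stock) was added for 4 h at 37 °C. Formazan was dissolved in DMSO and read at A570; mean ± S.D., n = 3.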

[2] = system: young human fibroblast primary cell culture; test: MTT cytotoxicity assay; type: cell-based; details: 37 °C, 5% FBS, mean ± SD (n = 3); for Cellular Viability (%), Fibroblast cells, 2 h: peptide 200 μg mL−1, 2 h; for Cellular Viability (%), Fibroblast cells, 24 h: peptide 200 μg mL−1, 24 h; for Cellular Viability (%), Fibroblast cells, 48 h: peptide 200 μg mL−1, 48 h
Outline: as §2

MDA-MB-468 cells = test: Morphologic changes by phase-contrast microscopy; type: cell-based, human; details: phase-contrast microscopy 20×, peptide at 134,61 μM, 24 h
Outline: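 MDA-MB-468 cells (ATCC HTB-132), 1 × 10^4 per well, were allowed to adhere for 14 h at 37 °C in 5% CO2. Medium was then replaced with supplemented RPMI plus test compound, giving 5% FBS final. Plates were incubated at 37 °C in 5% CO2, and cells were photographed before MTT addition. Untreated cells were recorded alongside.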

Substance	MIC, E. coli ATCC 25922 (E. coli ATCC 25922)	MIC, S. aureus ATCC 25923 (S. aureus ATCC 25923)	Cellular Viability (%), MDA-MB-468 cells, 2 h [1]	Cellular Viability (%), MDA-MB-468 cells, 24 h [1]	Cellular Viability (%), MDA-MB-468 cells, 48 h [1]	Cellular Viability (%), Fibroblast cells, 2 h [2]	Cellular Viability (%), Fibroblast cells, 24 h [2]	Cellular Viability (%), Fibroblast cells, 48 h [2]	morphological changes in MDA-MB-468 cells (MDA-MB-468 cells)
RAQWRWQWR-NH2 [Peptide A2]	146 µM	146 µM	62 ± 4%	63 ± 4%	58 ± 6%	100 ± 2 ^a %	94 ± 2 ^a %	87 ± 2 ^a %	significant morphological changes associated with the cytotoxic effect were not observed
RWQWRWAWR-NH2 [Peptide A7]	18 µM	140 µM	59 ± 6%	57 ± 3%	56 ± 1%	96 ± 5 ^a %	100 ± 1 ^a %	79 ± 5 ^a %	morphological changes were observed, acquiring rounded forms
RWQWRAQWR-NH2 [Peptide A6]	37 µM	–	55 ± 6%	49 ± 5%	52 ± 5%	100 ± 2 ^a %	88 ± 2 ^a %	79 ± 4 ^a %	significant morphological changes associated with the cytotoxic effect were not observed
RWQWAWQWR-NH2 [Peptide A5]	–	143 µM	71 ± 8%	62 ± 7%	64 ± 4%	99 ± 1 ^a %	81 ± 1 ^b %	82 ± 1 ^a %	morphological changes were observed, acquiring rounded forms

Continued, in another order:

MIC, E. coli ATCC 25922 (E. coli ATCC 25922)	MIC, S. aureus ATCC 25923 (S. aureus ATCC 25923)	Substance	Cellular Viability (%), MDA-MB-468 cells, 2 h [1]	Cellular Viability (%), MDA-MB-468 cells, 24 h [1]	Cellular Viability (%), MDA-MB-468 cells, 48 h [1]	Cellular Viability (%), Fibroblast cells, 2 h [2]	Cellular Viability (%), Fibroblast cells, 24 h [2]	Cellular Viability (%), Fibroblast cells, 48 h [2]	morphological changes in MDA-MB-468 cells (MDA-MB-468 cells)
37 µM	146 µM	RWQWRWQAR-NH2 [Peptide A8]	69 ± 5%	62 ± 5%	61 ± 6%	100 ± 1 ^a %	94 ± 1 ^a %	85 ± 4 ^a %	significant morphological changes associated with the cytotoxic effect were not observed
143 µM	143 µM	RWQWRWQWA-NH2 [Peptide A9]	64 ± 7%	55 ± 6%	65 ± 7%	100 ± 4 ^a %	98 ± 3 ^a %	100 ± 3 ^a %	–

Source: PMC9053608 (RSC Advances, 2020)
